Compound activity as filed in PubChem BioAssay.
ARNT-TACC3 inh: disrupts binding between human ARNT and TACC3 | Q9Y6A5 | AlphaScreen His-ARNT PAS-B/GST-TACC3 binding, luminescence; TACC3 fragment carries E629A point mutation | inhibition, % at 9.99 µM | 390,000 compounds, 0.66% hits;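 active = mean inhibition of replicates at least 50% and at least half of replicates each reaching 50%; inconclusive = half or more replicates reach 50% but mean below 50%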
sPLA2-III inh: Inhibits HGIII-sPLA2 liposome hydrolysis, primary screen. QFRET BODIPY PC-A2 liposome hydrolysis, fluorescence. inhibition, % at 12.2 µM. 370,000 compounds, 0.56% hits. AID 743126;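 active = inhibition above mean plus 3 SD of compounds lying within the high and low control bounds, cut at about 19% in these data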
Target sequence (Q9NZ20 whole entry, looked up): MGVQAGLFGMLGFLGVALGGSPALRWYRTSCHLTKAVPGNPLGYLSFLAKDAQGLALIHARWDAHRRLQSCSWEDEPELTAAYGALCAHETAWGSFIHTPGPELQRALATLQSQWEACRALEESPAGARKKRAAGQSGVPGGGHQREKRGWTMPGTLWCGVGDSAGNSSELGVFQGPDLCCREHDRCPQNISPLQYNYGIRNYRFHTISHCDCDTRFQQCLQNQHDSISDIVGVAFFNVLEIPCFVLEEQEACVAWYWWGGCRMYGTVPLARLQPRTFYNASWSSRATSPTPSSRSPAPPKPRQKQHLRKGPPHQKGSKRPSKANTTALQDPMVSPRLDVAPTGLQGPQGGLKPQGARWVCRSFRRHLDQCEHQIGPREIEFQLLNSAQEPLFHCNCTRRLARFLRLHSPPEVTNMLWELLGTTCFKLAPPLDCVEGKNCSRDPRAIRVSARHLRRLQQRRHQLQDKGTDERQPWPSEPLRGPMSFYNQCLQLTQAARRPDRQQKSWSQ
Xi reactivation: reactivates the inactive X chromosome in mouse fibroblasts. 360,000 compounds, 0.055% hits. AID 743238. XiGFP mouse fibroblasts, % GFP-positive cells imaging, 3 d; cells co-treated with 5-aza-dC sensitizer; scaled so ellipticine positive control = 100%. activation, % at 7.58 µM;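 active = mean normalized replicate activation at least 10% and every replicate at or above 10%; inconclusive = only one of the two criteria met; inactive = mean below 10% and not all replicates reach 10%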
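Material: SV40-immortalized XiGFP fibroblast cells, line 68-5-11 | Buffer or medium: DMEM containing 5-aza-dC | Dosing: One concentration, pinned | Times: 3 d treatment, 15 min room-temperature fixation | Controls: Ellipticine 6 µM positive control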
SR-BI DiI-HDL act: activators of SR-BI mediated HDL lipid uptake; CHO ldlA[mSR-BI] cells, DiI-HDL uptake fluorescence, 3 h; 100 = double the neutral-control signal; activation, % at 12.5 µM; 320,000 compounds, 0.096% hits;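 active = mean replicate activation of at least 60% and every replicate at or above 60%; inconclusive = mean or all-replicate condition met, but not both; inactive = mean below 60% and not all replicates reaching 60%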
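Test system: SR-BI-overexpressing, LDLR-lacking CHO cells; Also added: labelled HDL, 10 µg/mL; Measured by: bottom-read cell fluorescence after medium removal, ex 550/em 595 nm; Timing: 3 h uptake period with compound, 37 °C; Buffer or medium: F12, 0.5% BSA, 25 mM HEPES; Doses: single compound concentration, delivered by pin transfer.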
SR-BI DiI inh: mouse SR-BI HDL lipid transfer inhibition. Q61009. 320,000 compounds, 0.96% hits. ldlA[mSR-BI] CHO cells, DiI-HDL uptake fluorescence, 3 h. inhibition, % at 12.5 µM. AID 488896;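 active = mean replicate inhibition of at least 70% and a set share of replicates each scoring 70 or more; inconclusive = meets just one of the two criteria; inactive = fails both criteria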
NSD2 HMT inh: NSD2 (human) methyltransferase inhibition. inhibition, % at 12.5 µM. NSD2 peptide methylation, AlphaScreen, 120 min. 310,000 compounds, 0.54% hits; in the data active = inhibition above about 50%
hGIII sPLA2 conf: human GIII-sPLA2 inhibition, confirmation; recombinant hGIII-sPLA2, BODIPY PC-A2 QFRET fluorescence; shares compounds with sPLA2-III inh; 2,000 compounds, 34% hits; inhibition, % at 12.2 µM;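 active = mean inhibition across triplicates above the hit cutoff set in the earlier primary screen, cut at about 19% in these data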
535nm interf: counter-screen for HGIII-sPLA2 inhibitors: 535nm fluorescence interference; shares compounds with sPLA2-III inh; BODIPY FL product fluorescence interference, QFRET; inhibition, % at 12.2 µM; 2,000 compounds, 8.5% hits; AID 743282;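 active = average inhibition above the solvent-only control mean plus 3 SD, cut at about 6% in these data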
BODIPY interf DR: interferes with 535nm fluorescence in dose response counter-screen. shares compounds with sPLA2-III inh. BODIPY FL product fluorescence interference, cell-free. IC50, µM. 240 tested, under 10 active. AID 743455;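 active = IC50 at or below 10 µM; inactive = IC50 above 10 µM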
Numbers stand for hits; i = inactive; ? = inconclusive; nt = no result shown. This is a sample that favours compounds with a hit; in the whole collection about 2% have one here.

SMILES | ARNT-TACC3 inh | sPLA2-III inh | Xi reactivation | SR-BI DiI-HDL act | SR-BI DiI inh | NSD2 HMT inh | hGIII sPLA2 conf | 535nm interf | others
Cc1ccc(N=C2NC(=O)CS2)cc1 | i | i | nt | i | i | nt | nt | nt
Oc1cc(-c2ccc(N3CCCCC3)nc2)cc2cccnc12 | i | nt | nt | i | i | nt | nt | nt
CCc1cc(C(=O)Nc2nc(-c3ccccn3)cs2)sc1C | 65 | 21 | i | i | i | i | 25 | i
Cc1cccc2nc(CSC(=N)N)c(Br)n12 | i | 24 | i | i | i | i | i | i
CCOC(=O)c1c(C)n(-c2ccc(C)cc2)c2c(C(C(C)=O)C(=O)O)c(Br)c(O)c(O)c12 (configuration not stated) | i | i | nt | i | i | i | nt | nt
S=c1[nH]nc(-c2ccc3c(c2)OCO3)n1-c1ccccc1 | nt | 25 | i | i | i | i | 23 | i
Cc1cc(NS(C)(=O)=O)c(=O)n(Cc2cccc(C(F)(F)F)c2)c1 | nt | 21 | i | nt | nt | i | i | i
O=P(COc1ccccc1)(c1ccccc1)c1ccccc1 | i | i | nt | i | i | nt | nt | nt
O=C(Nc1ccncc1)c1ccc2c(c1)S(=O)(=O)c1ccccc1C2=O | i | i | i | i | i | nt | nt | nt
O=C(Cc1ccc(NC(=O)C2CCCN(C(=O)C3CCCCC3)C2)cc1)Nc1cccc(C(=O)N2CCCC2)c1 (configuration not stated) | i | i | i | i | i | nt | nt | nt
COc1cc2c(cc1OC)-c1cc(NC3CCCC3)nc(=O)n1CC2 | i | i | nt | i | i | i | nt | nt
C[C@@H]1CCCCO[C@H](CN(C)C(=O)Nc2ccc3c(c2)OCO3)[C@H](C)CN([C@@H](C)CO)C(=O)c2cc(NC(=O)Nc3ccc4c(c3)OCO4)ccc2O1 | i | nt | i | nt | nt | nt | nt | nt
OC(COCc1ccc(Cl)cc1)CN1CCc2ccccc2C1 (configuration not stated) | i | 23 | i | i | i | i | i | i
Cc1cc(C(=O)Nc2nc(-c3ccccn3)cs2)ccc1[N+](=O)[O-] | i | 26 | i | i | i | i | 28 | i | BODIPY interf DR=i
O=C(NNc1nc(-c2ccc(Br)cc2)cs1)c1ccco1 | i | 46 | i | i | i | i | 45 | 12
CCOc1ccccc1/C=N/n1c(COc2ccccc2)n[nH]c1=S | i | 23 | i | i | i | i | 19 | 6.9
CCCNC(=O)N1CC(=O)N2[C@@H](CO)[C@H](c3ccc(C#Cc4ccccc4)cc3)[C@@H]2C1 | nt | nt | i | nt | nt | nt | nt | nt
CC(OC(=O)c1cccc(NS(C)(=O)=O)c1)C(=O)Nc1ccc2c(c1)OCO2 (configuration not stated) | i | i | i | i | i | i | nt | nt
COC(=O)c1c(NC(=S)Nc2cc(OC)c(Cl)cc2OC)sc2c1CCCCC2 | i | 25 | i | i | i | i | 26 | 11
COc1ccc(N2CCN(C(=O)c3nn(C)c4c3CS(=O)(=O)c3ccccc3-4)CC2)cc1 | i | i | i | nt | nt | i | nt | nt
CC(C)NC(=O)Nc1ccc2c(c1)C(=O)N([C@@H](C)CO)C[C@@H](C)[C@@H](CN(C)S(=O)(=O)c1cn(C)cn1)OCCCC[C@H](C)O2 | i | nt | i | nt | nt | nt | nt | nt
O=C(O)CC(NS(=O)(=O)c1cccc2nsnc12)c1ccc(F)cc1 (configuration not stated) | i | i | nt | i | i | i | nt | nt
CCc1ccc(NC(=O)NNC(=O)c2ccc3ccccc3c2O)cc1 | i | 32 | i | i | i | i | 25 | i
O=C1c2ccccc2C(=O)c2c1cccc2N1CCCC1 | i | i | i | i | i | i | nt | nt
CCCCCCCCCc1conc1C(=O)/C=C/c1oc2c(c1C)CCC(C)C2 (configuration not stated) | nt | i | i | nt | nt | nt | nt | nt
SMILES | ARNT-TACC3 inh | sPLA2-III inh | Xi reactivation | SR-BI DiI-HDL act | SR-BI DiI inh | NSD2 HMT inh | hGIII sPLA2 conf | 535nm interf | others
COc1ccc(/C=N/NC(=O)c2ccc3c(c2)OCCO3)cc1[N+](=O)[O-] | i | 24 | nt | i | i | i | i | i
CC(C)NC(=O)N[C@H]1CC[C@@H](CCNC(=O)C2CC2)O[C@H]1CO | i | nt | i | nt | nt | nt | nt | nt
CCCNC(=O)c1ccc2c(=O)c(O)c(-c3ccc(Cl)c([N+](=O)[O-])c3)[nH]c2c1 | i | 20 | i | i | i | nt | i | i
COc1ccc(C(C)(C)C)cc1S(=O)(=O)NCC1CCCO1 (configuration not stated) | i | i | i | ? | i | i | nt | nt
Cc1ccc(C)c(N2CCN(CCCNC(=O)CCn3c(=O)c4cccn4c4cccnc43)CC2)c1 | i | i | i | i | i | i | nt | nt
O=C1c2ccccc2C(=O)N1CCSc1n[nH]c(=S)s1 | nt | 20 | nt | i | i | i | 25 | i
C[C@H]1CN([C@@H](C)CO)C(=O)CCCn2cc(nn2)CO[C@H]1CN(C)CC1CCCCC1 | nt | nt | i | nt | nt | nt | nt | nt
O=C(NNc1nc(-c2ccccc2)cs1)c1ccccc1 | i | 35 | nt | i | i | i | 33 | 7.3
N#Cc1ccc(-c2csc(NNC(=O)c3ccc(Br)cc3)n2)cc1 | i | 46 | nt | i | i | nt | 36 | 11
CCC(C)C(NC(=O)C1CCC(C)CC1)C(=O)Nc1cc(OC)ccc1OC (configuration not stated) | i | i | nt | i | i | i | nt | nt
C[C@H]1CCCCO[C@H](CN(C)C(=O)Nc2cccc3ccccc23)[C@@H](C)CN([C@@H](C)CO)C(=O)c2cc(NC(=O)Nc3cccc4ccccc34)ccc2O1 | i | nt | i | nt | nt | nt | nt | nt
CN=C1S/C(=C\c2ccc(O)c(OC)c2)C(=O)N1C | nt | i | i | nt | nt | i | nt | nt
S=c1[nH]nc(-c2ccco2)n1/N=C/c1cccs1 | i | 20 | i | i | i | i | 23 | i
O=C(O)CNC(=O)c1ccccc1F | i | i | nt | i | i | i | nt | nt
FC(F)Sc1nc2ccccc2[nH]1 | i | 25 | i | i | i | i | i | i
CCCCN1CNC(=S)N(Cc2ccccc2)C1 | i | 28 | i | i | i | i | i | i
N=C(N)SCc1nc2ccccn2c1Br | i | 30 | i | i | i | i | i | i
O=C(Nc1ccccc1)Nc1nc(-c2ccccc2)cs1 | i | i | i | ? | i | i | nt | nt
Cc1ccc(-c2nnc(Nc3ccc(CC(N)=O)cc3)c3ccccc23)cc1 | i | 21 | nt | i | i | i | i | i
COCCCn1c(SCCc2ccccc2)nc2cc(OC)c(OC)cc2c1=N | i | i | i | i | i | i | nt | nt
COCCOC(=O)C1=C(C)NC(=S)NC1/C=C/c1ccccc1 (configuration not stated) | i | 22 | i | i | i | i | i | i
O=C(NC1CCS(=O)(=O)C1)c1cccc(S(=O)(=O)N2CCOCC2)c1 (configuration not stated) | i | i | nt | i | i | i | nt | nt
COc1ccc2c(c1)OC[C@H]1[C@H]2N2C(=O)c3cc(OC)ccc3NC(=O)[C@@]2(C)[C@H]1c1ccccc1 | i | 37 | i | i | 73 | nt | 27 | i
